The source of these data is ChEMBL document CHEMBL1133664, “Synthesis and evaluation of hydroxylated polyamine analogues as antiproliferatives” (J Med Chem, 2000).

For experiment [1], the system named is L1210. The experiment is described as follows: Putrescine(PUT) levels in L1210 cells after 48 hr of treatment with the compound at the dose of 10 uM. In kind it is functional, Mus musculus. In short, it runs like this:
(§1)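 Log-phase L1210 cells treated 48 h, washed twice in ice-cold incomplete medium, extracted with 0.6 N perchloric acid and freeze-fractured three times. Polyamines are quantified by HPLC. PUT, SPD and SPM are expressed as percent of untreated control.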

In experiment [2] the test system is L1210. Description: Putrescine(PUT) levels in L1210 cells after 48 hr of treatment with the compound at the dose of 100 MicroM. The class given is functional, Mus musculus. In short, it runs like this:
as §1

In experiment [3] the test system is L1210. Description: Spermidine(SPD) levels in L1210 cells after 48 hr of treatment with the compound at the dose of 10 uM. The class given is functional, Mus musculus. The method in brief:
as §1

In experiment [4] the test system is L1210. The experiment is described as follows: Spermidine(SPD) levels in L1210 cells after 48 hr of treatment with the compound at the dose of 100 uM. In kind it is functional, Mus musculus. The method in brief:
as §1

The test system of experiment [5] is L1210. The experiment is described as follows: Spermine(SPM) levels in L1210 cells after 48 hr of treatment with the compound at the dose of 10 uM. In kind it is functional, Mus musculus. The method in brief:
as §1

Experiment [6] relates to L1210. The experiment is described as follows: Spermine(SPM) levels in L1210 cells after 48 hr of treatment with the compound at the dose of 100 uM. The class given is functional, Mus musculus. In short, it runs like this: as §1
The subject of experiment [7] is L1210. The experiment is described as follows: Growth inhibition of L1210 cells was measured in the presence of nine different concentrations: 0,0.03,0.1,0.3,1,3,10,30, and 100 uM after 48 hours. The class given is functional, cell-based. The conditions noted are these: Mus musculus, L1210, 48 h. In short, it runs like this:
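L1210 leukemia cells were kept in log growth in RPMI-1640 with 10% FBS, HEPES-MOPS and 1 mM aminoguanidine at 37 °C under 5% CO2. Cultures at 0.5-1.0 × 10^5 cells/mL were dosed with filtered aqueous compound and counted by Coulter counter at 48 h, then reseeded and counted again at 96 h.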

Experiment [8] has as its target T1, Ornithine decarboxylase (Mus musculus) (UniProt P00860).
T1 sequence (whole entry): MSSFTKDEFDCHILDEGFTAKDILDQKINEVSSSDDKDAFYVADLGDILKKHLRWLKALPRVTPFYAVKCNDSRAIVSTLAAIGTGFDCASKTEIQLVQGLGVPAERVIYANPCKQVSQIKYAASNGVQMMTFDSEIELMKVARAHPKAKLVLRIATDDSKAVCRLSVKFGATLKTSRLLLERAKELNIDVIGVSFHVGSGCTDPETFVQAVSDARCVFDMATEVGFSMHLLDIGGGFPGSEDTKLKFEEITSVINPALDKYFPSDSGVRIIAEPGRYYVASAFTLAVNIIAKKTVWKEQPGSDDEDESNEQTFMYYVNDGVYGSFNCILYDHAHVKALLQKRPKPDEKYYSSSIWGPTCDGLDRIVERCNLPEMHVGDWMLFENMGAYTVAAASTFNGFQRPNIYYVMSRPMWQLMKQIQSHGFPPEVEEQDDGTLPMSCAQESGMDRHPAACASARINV
The experiment is described as follows: Effect of compound on Ornithine decarboxylase (ODC) […] in L1210 cells. In kind it is cell-based. The method in brief: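 L1210 cells treated 4 h at 1 µM, with an additional arm at 10 µM for 4 h. ODC activity is expressed as percent of untreated control. Each run includes untreated cells as negative control and a DEHSPM-treated positive control. Values are the mean of at least three experiments.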

In experiment [9] the test system is L1210. Description: Effect of compound on Spermidine/Spermine N'-Acetyltransferase (SSAT) in L1210 cells. The class given is cell-based. In short, it runs like this:
(§2)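 L1210 cells treated 48 h at 10 µM, or 2 µM for DENSPM. SSAT is quantified as [14C]-N1-acetylspermidine formed from spermidine and [14C]acetyl-CoA. Values are the mean of at least three experiments.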

In experiment [10] the test system is S-adenosylmethionine decarboxylase (Mus musculus). Description: Effect of compound on S-Adenosyl-methionine decarboxylase in L1210 cells. Also on record: unit not given here.
The subject of experiment [11] is L1210. The experiment is described as follows: Putrescine(PUT) levels in L1210 cells after 48 hr of treatment with the compound at the dose of 2 uM. The class given is functional, Mus musculus. The method in brief:
as §1

In experiment [12] the test system is L1210. The experiment is described as follows: Spermidine(SPD) levels in L1210 cells after 48 hr of treatment with the compound at the dose of 2 uM. In kind it is functional, Mus musculus. In short, it runs like this:
as §1

For experiment [13], the system named is L1210. The experiment is described as follows: Spermine(SPM) levels in L1210 cells after 48 hr of treatment with the compound at the dose of 2 uM. In kind it is functional, Mus musculus. In short, it runs like this:
as §1

Experiment [14] has as its system L1210. The experiment is described as follows: Growth uM after 48 hours. In kind it is functional, cell-based. The conditions noted are these: Mus musculus, L1210, 48 h.
In experiment [15] the test system is L1210. The experiment is described as follows: Growth uM after 96 hours. The class given is functional, cell-based. The conditions noted are these: Mus musculus, L1210, 96 h.
Experiment [16] relates to L1210. Description: Ki was estimated by competitive inhibition of [3H]SPD transport by L1210 cells. The class given is functional, cell-based, Mus musculus. In short, it runs like this:
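L1210 cells incubated 20 min at 37 °C in medium with 1-10 µM [3H]spermidine, alone or with 10, 25 or 50 µM analogue. Cells are then washed with cold medium containing 1 mM SPD, digested in NaOH at 60 °C and counted by scintillation. Ki is taken from substrate-competitive inhibition kinetics; values are means of two or three experiments.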

Experiment [17] deals with L1210. The experiment is described as follows: Effect of compound on Spermidine/Spermine N'-Acetyltransferase(SSAT) in L1210 cells. In kind it is cell-based. In short, it runs like this: as §2
Experiment [18] has as its system L1210. The experiment is described as follows: Putrescine(PUT) levels in L1210 cells after 48 hr of treatment with the compound at the dose of 200 uMicroM. The class given is functional, Mus musculus. In short, it runs like this:
as §1

Experiment [19] relates to L1210. The experiment is described as follows: Putrescine(PUT) levels in L1210 cells after 48 hr of treatment with the compound at the dose of 40 uM. In kind it is functional, Mus musculus. The method in brief:
as §1

Experiment [20] relates to L1210. Description: Spermidine(SPD) levels in L1210 cells after 48 hr of treatment with the compound at the dose of 200 uM. The class given is functional, Mus musculus. In short, it runs like this: as §1
Experiment [21] has as its system L1210. Description: Spermidine(SPD) levels in L1210 cells after 48 hr of treatment with the compound at the dose of 40 uM. In kind it is functional, Mus musculus. In short, it runs like this:
as §1

Experiment [22] relates to L1210. The experiment is described as follows: Spermine(SPM) levels in L1210 cells after 48 hr of treatment with the compound at the dose of 200 uM. In kind it is functional, Mus musculus. The method in brief:
as §1

The test system of experiment [23] is L1210. The experiment is described as follows: Spermine(SPM) levels in L1210 cells after 48 hr of treatment with the compound at the dose of 40 uM. In kind it is functional, Mus musculus. In short, it runs like this:
as §1

Experiment [24] concerns L1210. The experiment is described as follows: Putrescine(PUT) levels in L1210 cells after 48 hr of treatment with the compound at the dose of 0.15 uM. The class given is functional, Mus musculus. The method in brief:
as §1

Experiment [25] concerns L1210. Description: Putrescine(PUT) levels in L1210 cells after 48 hr of treatment with the compound at the dose of 0.75 uM. The class given is functional, Mus musculus. The method in brief:
as §1

For experiment [26], the system named is L1210. Description: Spermidine(SPD) levels in L1210 cells after 48 hr of treatment with the compound at the dose of 0.15 uM. The class given is functional, Mus musculus. The method in brief: as §1
Experiment [27] has as its system L1210. The experiment is described as follows: Spermidine(SPD) levels in L1210 cells after 48 hr of treatment with the compound at the dose of 0.75 uM. In kind it is functional, Mus musculus. The method in brief: as §1
Experiment [28] has as its system L1210. Description: Spermine(SPM) levels in L1210 cells after 48 hr of treatment with the compound at the dose of 0.15 uM. The class given is functional, Mus musculus. The method in brief: as §1
In experiment [29] the test system is L1210. The experiment is described as follows: Spermine(SPM) levels in L1210 cells after 48 hr of treatment with the compound at the dose of 0.75 uM. In kind it is functional, Mus musculus. The method in brief:
as §1

The mark [30] stands for this setting: in the assay text read “1 uM” for “10 uM”.

One may read the IC50 as the concentration that gives 50% inhibition. Regarding `CCNCCCNCCCNCCCNCC` [BIS(ETHYL)NORSPERMINE], the Activity in the experiment with L1210 [1] (setting [30]) worked out at 66; in the experiment on L1210 [2] it was 0; in the experiment with L1210 [3] (setting [30]), 46; with L1210 [4], 6; in the experiment with L1210 [5] (setting [30]), 94; with L1210 [6], 30. Further, the Activity was 7 in experiment [8], 1470 in the experiment with L1210 [9] and 42 in experiment [10]. Besides, in the experiment on L1210 [7], the IC50 was found to be 20 µM.
What is called Ki is the dissociation constant of the complex between target and ligand, obtained from inhibition or displacement. For `CCNCC[C@H](O)CNCCCCNC[C@@H](O)CCNCC` [IVOSPEMIN], the Activity in the experiment on L1210 [1] was 3; with L1210 [11], 3; with L1210 [3] it was 4; in the experiment on L1210 [12], 11; in the experiment with L1210 [5], 53; with L1210 [13], 62. The Activity in experiment [8] came out at 17; in the experiment on L1210 [17], 114; in experiment [10] it was 52. In addition, the half-maximal inhibitory concentration (IC50) with L1210 [14] was found to be 2 µM; in the experiment with L1210 [15], 0.06 µM. Besides, the Ki in the experiment with L1210 [16] was 2.4 µM.
Turning to `CCNCC[C@@H](O)CNCCCCNC[C@H](O)CCNCC`, the Activity in the experiment on L1210 [18] is listed as 4; in the experiment on L1210 [19], 5; in the experiment on L1210 [20], 13; in the experiment with L1210 [21], 19; with L1210 [22], 104; with L1210 [23] it was 107. Also, the Activity came to 55 in [8], 102 with L1210 [17] and 68 in experiment [10]. For the same compound, the IC50 is 40 µM with L1210 [14] and 0.08 µM with L1210 [15]. Besides, the Ki with L1210 [16] was 1.7 µM.
`CCNCCCCNCCCCNCCCCNCC` [DIETHYLHOMOSPERMINE]: the Activity in the experiment on L1210 [1] was 3; in the experiment with L1210 [24] it was 97; with L1210 [25], 49; in the experiment on L1210 [26] it was 91; with L1210 [27], 40; with L1210 [3], 1. In addition, the Activity came out at 110 in the experiment on L1210 [28]; 101 in the experiment on L1210 [29]; 57 with L1210 [5]; 7 in [8]; 110 with L1210 [17]; 41 in experiment [10].
In turn, `CCNC[C@H](O)CNCCCNC[C@@H](O)CNCC` returned an Activity in experiment [8] of 61.
As to `CCNC[C@@H](O)CNCCCNC[C@H](O)CNCC`, the Activity in [8] stood at 35.
